Reference: article PMC8369490 (ACS Infectious Diseases, 2021)
In brackets after ≈: the same amount, converted by molar mass. Blank lines part the entries; values can stand above or below the compound they belong to.

What was measured:
E. coli TOP10F′ cells = test: MIC in E. coli TOP10F′; assay type: cell-based; details: Escherichia coli, 10 h, read-out: toxicity E. coli MIC
Method in brief: (§1)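 Broth dilution in LB or MHB-II. Bacteria grown to mid-log at 37 °C in flasks, diluted to OD600 0.001 and added 1:1 to medium with 2-fold increasing test compound (0.5% DMSO final). Incubated at 37 °C in a plate reader with continuous linear shaking; OD600 every 15 min for 10 h. MIC is the lowest concentration with no growth detectable by OD600 at 10 h.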

[1] = test system: σ^E cell envelope stress response (PrpoE-mNG reporter) in E. coli TOP10F′ cells expressing Hbp; test: σ^E stress reporter assay; assay type: cell-based; details: Escherichia coli, 3 h, read-out: stress reporter EC50 PrpoE-mNG
[2] = test system: Rcs stress response (PrprA-mNG reporter) in E. coli TOP10F′ cells; test: Rcs stress reporter assay; assay type: cell-based; details: Escherichia coli, 3 h, read-out: stress reporter EC50 PrprA-mNG
Method in brief: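 TOP10F′ with pUA66-PrprA-mNG, at OD600 0.05 in M9, dispensed onto a 1:3 test-compound dilution series in 384-well plates. Positive control is an Hbp-secretion inhibitor at 200 μM; DMSO is the negative control. After 3 h nonshaken incubation, OD600 and mNG fluorescence (ex 488/em 535 nm) measured. EC50 derived from OD600-corrected fluorescence.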

[3] = test system: heat-shock response (PgroES-mNG reporter) in E. coli TOP10F′ cells; test: Heat-shock stress reporter assay; assay type: cell-based; details: Escherichia coli, 3 h, read-out: stress reporter EC50 PgroES-mNG
Method in brief: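 TOP10F′ carrying pEH3-empty and pUA66-PgroES-mNG, at OD600 0.05 in M9, added to 384-well plates with a 1:3 test-compound dilution series. Positive-control wells hold cells with pEH3-ssTorA-Hbp induced by 40 μM IPTG; DMSO controls included. After 3 h nonshaken incubation, OD600 and mNG fluorescence (ex 488/em 535 nm) read. EC50 from OD600-corrected fluorescence.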

[4] = test system: E. coli MC4100 expressing FhuA ΔC/Δ4L; test: Growth inhibition of E. coli expressing open channel FhuA ΔC/Δ4L; assay type: cell-based, Escherichia coli; details: E. coli MC4100, LB, 10 h
Acinetobacter baumannii = test: MIC against bacterial strains; assay type: cell-based; details: 10 h
Method in brief: as §1

[5] = test system: Staphylococcus aureus MRSA; test: MIC against bacterial strains; assay type: cell-based; details: 10 h
Method in brief: as §1

Klebsiella pneumoniae = test: MIC against bacterial strains; assay type: cell-based; details: 10 h
Method in brief: as §1

[6] = test system: OMP levels in E. coli TOP10F′ cells; test: Cell envelope protein analysis; assay type: cell-based, Escherichia coli
Method in brief: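 TOP10F′ cells grown 3 h in LB in flasks with one concentration of test compound. Cells pelleted, sonicated on ice in 10 mM Tris-HCl, 3 mM EDTA, pH 8.0 with protease inhibitors. Envelopes pelleted at 200 000g for 1 h at 4 °C and solubilised overnight at 4 °C in TBS with 1% DDM. SDS-PAGE and immunoblots, loading corrected by OD600; 3 independent experiments.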

OmpT protease = OmpT protease (Escherichia coli, UniProt P09169); test: OmpT protease activity, compound added after OmpT folding was completed; assay type: biochemical; details: 100 μM, added 2 h after start of folding reaction
Method in brief: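 BAM proteoliposomes (2 μM) mixed with SurA (140 μM) and denatured OmpT (20 μM) subreactions in Tris/HCl, pH 6.5, and held 2 h at 30 °C to prefold OmpT. Then combined with a subreaction of test compound (200 μM) or DMSO plus fluorogenic peptide; concentrations are per subreaction. Cleavage read at ex 330/em 430 nm for 80 min at 30 °C. Slope-based activity relative to DMSO.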

E. coli MC4100 bamA101 = test: Growth inhibition of bamA101 knockdown strain versus wild-type; assay type: cell-based, Escherichia coli; details: E. coli MC4100 bamA101, MHB-II, 10 h
Method in brief: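 Wild-type MC4100 and bamA101 knockdown cells grown to mid-log at 37 °C, diluted to OD600 0.001 and mixed 1:1 with MHB-II containing 2-fold increasing test compound (0.5% DMSO final) in 96-well plates. Incubated at 37 °C with continuous linear shaking; OD600 read every 15 min. The 10 h OD600 is expressed as % growth versus DMSO-treated cells (100%).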

HEK293 cells = test: HEK293 cell toxicity; assay type: cell-based; details: 48 h, dose-response up to 60 μM; dash = no toxicity
Method in brief: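 HEK293 cells kept in DMEM with 10% FBS at 37 °C, 5% CO2. Test compound dispensed as a 1:3 dilution series from DMSO stocks; DMSO as negative and tamoxifen as positive control. About 2000 cells per well incubated 48 h at 37 °C, 5% CO2, 90% humidity. Viability read with CellTiter-Glo reagent after 2 min shaking.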

Enterobacter cloacae = test: MIC against bacterial strains; assay type: cell-based; details: 10 h
Method in brief: as §1

Pseudomonas aeruginosa = test: MIC against bacterial strains; assay type: cell-based; details: 10 h
Method in brief: as §1

Escherichia coli (K12) = test: MIC against bacterial strains; assay type: cell-based; details: 10 h
Method in brief: as §1

[7] = test system: Escherichia coli (uropathogenic); test: MIC against bacterial strains; assay type: cell-based; details: 10 h
Method in brief: as §1

[8] = test system: secretion of autotransporter Hbp in E. coli MC1601 degP::S210A; test: Hbp secretion analysis; assay type: cell-based, Escherichia coli; details: Western blotting
Method in brief: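 MC1061 degP::S210A cells grown in M9 to mid-log, diluted to OD600 0.1, mixed 1:1 with M9 containing test compound or DMSO (0.5% final). Hbp induced from pEH3 with 40 μM IPTG at 37 °C with shaking. Cells spun 5000g for 5 min; supernatant TCA-precipitated overnight at 4 °C. Lysates and medium run on 11% SDS-PAGE, immunoblotted (Hbp passenger, Hbp β-barrel, DegP), loading OD600-corrected.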

Bacillus subtilis 168 = test: MIC against bacterial strains; assay type: cell-based
Method in brief: as §1

E. coli MC4100 cells = test: Potentiation of antibiotics; assay type: cell-based, Escherichia coli; details: E. coli MC4100, LB, 10 h
[9] = test system: BAM complex (BamABCDE) reconstituted in proteoliposomes; test: OmpT folding in vitro assay with BAM proteoliposomes; assay type: biochemical, Escherichia coli; details: 100 μM compound, OmpT:SurA 1:42 versus 1:7
Method in brief: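 BAM proteoliposomes (His-tag-purified BamABCDE in DDM, reconstituted into E. coli polar lipids) with test compound and fluorogenic peptide in Tris/HCl, pH 6.5, preincubated 5 min at 30 °C. Mixed with a second subreaction of SurA plus guanidine-denatured OmpT at 1:7 or 1:42 OmpT:SurA. Fluorescence (ex 330/em 430 nm) read every 20 s for 80 min at 30 °C. Linear-phase slopes from three replicates, as % of DMSO.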

Enterococcus faecium VRE = test: MIC against bacterial strains; assay type: cell-based; details: 10 h
Method in brief: as §1

[10] = 0.25× MIC, cell envelopes, Western blotting

Sequence of BAM complex (BamABCDE) reconstituted in proteoliposomes (P77774 20-392): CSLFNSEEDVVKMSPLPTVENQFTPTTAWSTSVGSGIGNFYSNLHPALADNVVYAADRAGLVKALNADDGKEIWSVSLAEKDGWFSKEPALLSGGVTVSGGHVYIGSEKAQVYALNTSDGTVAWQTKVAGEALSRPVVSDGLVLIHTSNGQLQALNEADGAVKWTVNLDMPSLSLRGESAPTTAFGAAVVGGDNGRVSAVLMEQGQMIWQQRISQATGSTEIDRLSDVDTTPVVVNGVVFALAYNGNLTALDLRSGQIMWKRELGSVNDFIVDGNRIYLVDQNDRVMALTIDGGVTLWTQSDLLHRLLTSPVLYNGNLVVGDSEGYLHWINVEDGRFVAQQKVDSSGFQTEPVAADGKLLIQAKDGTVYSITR
Sequence of BAM complex (BamABCDE) reconstituted in proteoliposomes (P0A903 25-344, further chain): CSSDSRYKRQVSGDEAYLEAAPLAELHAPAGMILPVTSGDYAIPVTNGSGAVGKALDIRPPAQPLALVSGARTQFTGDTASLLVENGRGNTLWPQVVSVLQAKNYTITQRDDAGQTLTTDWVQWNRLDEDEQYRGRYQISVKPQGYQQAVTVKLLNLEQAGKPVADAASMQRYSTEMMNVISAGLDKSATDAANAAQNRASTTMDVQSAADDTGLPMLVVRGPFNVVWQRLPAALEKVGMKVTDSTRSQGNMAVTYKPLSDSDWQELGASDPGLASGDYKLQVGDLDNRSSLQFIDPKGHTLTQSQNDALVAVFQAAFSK
Sequence of BAM complex (BamABCDE) reconstituted in proteoliposomes (P0A937 20-113, further chain): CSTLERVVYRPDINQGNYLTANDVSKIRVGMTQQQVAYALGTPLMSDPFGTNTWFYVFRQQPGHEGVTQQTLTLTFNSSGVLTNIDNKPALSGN
Sequence of BAM complex (BamABCDE) reconstituted in proteoliposomes (P0AC02 20-245, further chain): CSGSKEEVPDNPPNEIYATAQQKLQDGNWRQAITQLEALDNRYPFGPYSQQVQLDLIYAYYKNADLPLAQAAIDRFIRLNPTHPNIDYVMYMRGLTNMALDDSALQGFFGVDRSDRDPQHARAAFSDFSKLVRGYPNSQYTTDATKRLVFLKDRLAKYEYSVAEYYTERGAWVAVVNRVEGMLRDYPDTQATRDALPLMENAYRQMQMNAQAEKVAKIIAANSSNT
Sequence of OmpT protease (P09169 21-317): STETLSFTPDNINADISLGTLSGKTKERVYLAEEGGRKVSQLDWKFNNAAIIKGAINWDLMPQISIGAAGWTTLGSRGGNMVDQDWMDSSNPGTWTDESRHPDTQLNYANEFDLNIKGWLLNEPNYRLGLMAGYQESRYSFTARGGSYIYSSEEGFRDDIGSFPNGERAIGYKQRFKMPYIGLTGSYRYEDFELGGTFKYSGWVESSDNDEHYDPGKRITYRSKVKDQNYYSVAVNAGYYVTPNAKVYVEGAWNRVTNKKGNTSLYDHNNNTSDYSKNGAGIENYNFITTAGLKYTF

EC50 [1]: 1 µM | EC50 [2]: 38 µM | EC50 [3]: > 60 µM
Structure (SMILES): CCOC(=O)C1=C(O)CCC(NC(=O)OC(C)(C)C)C1 (stereo not shown) [compound 1]
MIC (E. coli TOP10F′ cells): > 200 µM

Structure (SMILES): CN[C@H](CC(C)C)C(=O)N[C@H]1C(=O)N[C@@H](CC(N)=O)C(=O)N[C@H]2C(=O)N[C@H]3C(=O)N[C@H](C(=O)N[C@H](C(=O)O)c4cc(O)cc(O)c4-c4cc3ccc4O)[C@H](O)c3ccc(c(Cl)c3)Oc3cc2cc(c3O[C@@H]2O[C@H](CO)[C@@H](O)[C@H](O)[C@H]2O[C@H]2C[C@](C)(N)[C@H](O)[C@H](C)O2)Oc2ccc(cc2Cl)[C@H]1O [vancomycin, reference compound]
permeability upon FhuA ΔC/Δ4L expression [4]: clearly increased

Structure (SMILES): Nc1cc(-c2nc3c(c(NCc4ccccc4)n2)CC(N)CC3)ccn1 (stereo not shown) [compound 14, 2-(2-aminopyridin-4-yl)-N4-benzyl-5,6,7,8-tetrahydroquinazoline-4,6-diamine]
MIC (Acinetobacter baumannii): 100 µM (≈ 34.6 µg/mL) | MIC [5]: > 200 µM | MIC (Klebsiella pneumoniae): > 200 µM | levels of the major β-barrel OMPs OmpF, OmpC, and OmpA compared to DMSO ([6]; 0.25× MIC (2: 12 μM, 14: 25 μM), cell envelopes, Western blotting): dropped considerably | level of BamA [6, 10]: severely reduced | levels of lipoproteins BamB and LpoB [6, 10]: largely unaffected | total levels of PhoE ([6]; PhoE expressed from pEH3, 0.25× MIC and 0.5× MIC, 3 h, seminative PAGE): reduced total levels of PhoE in a dose-dependent manner | MIC (E. coli TOP10F′ cells): 100 µM (≈ 34.6 µg/mL) | effect on OmpT protease activity when added after OmpT was folded (OmpT protease): inhibiting effect | antimicrobial effect (MIC) in bamA101 mutant versus wild-type (E. coli MC4100 bamA101): enhanced antimicrobial effect | toxicity HEK293 LD50 (HEK293 cells): 60 µM | MIC (Enterobacter cloacae): > 200 µM | MIC (Pseudomonas aeruginosa): 200 µM (≈ 69.3 µg/mL) | EC50 [1]: > 60 µM | EC50 [2]: 12 µM | MIC (Escherichia coli (K12)): 100 µM (≈ 34.6 µg/mL) | MIC [7]: > 200 µM | Hbp processing in cells (pro-Hbp) ([8]; 0.25× MIC, whole cell lysates): accumulation of pro-Hbp | amount of secreted Hbp passenger in the spent medium ([8]; 2 and 14 at 0.25× MIC, spent medium): decreased | MIC (Bacillus subtilis 168; Bacillus subtilis 168, 10 h, highest concentration tested 200 μM): >200 µM | MIC (Bacillus subtilis 168; Bacillus subtilis, 168, 10 h): > 200 µM | fold decrease of MIC of vancomycin in presence of compound (E. coli MC4100 cells; compound at 0.25× MIC (2: 12 μM, 14: 25 μM)): 4 fold | MICs of ampicillin and chloramphenicol in presence of compound (E. coli MC4100 cells; compound at 0.25× MIC): largely unaffected | influence of 6-fold excess of SurA on the inhibiting effect of the compound [9]: did not influence | EC50 [3]: > 60 µM | MIC (Enterococcus faecium VRE): > 200 µM | effect of FhuA ΔC/Δ4L expression on MIC of the compound [4]: did not affect

Structure (SMILES): CC(=O)Nc1cc(-c2nc(O)c3c(n2)CCC(NC(=O)OC(C)(C)C)C3)ccn1 (stereo not shown) [compound 3]
MIC (E. coli TOP10F′ cells): 25 µM (≈ 9.99 µg/mL) | toxicity HEK293 LD50 (HEK293 cells): 20 µM | EC50 [1]: 7 µM | EC50 [2]: 16 µM | EC50 [3]: > 60 µM
